Test results as given in ChEMBL document CHEMBL4368937, “Design, synthesis and biological evaluation of low molecular weight CXCR4 ligands” (Bioorg Med Chem, 2019).

Legend:
[1] = molecular target: T1, C-X-C chemokine receptor type 4 (Homo sapiens, UniProt P61073); assay: Competitive inhibition of TAMRAAc-TZ14011 binding to CXCR4 (unknown origin) expressed in CHO cells in presence of ZnCl2 by NanoBRET assay relative to control; assay type: cell-based
Outline: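 Cells were incubated with 10 nM TAMRA-Ac-TZ14011 and compound plus ZnCl2 (10 eq). Furimazine was added and BRET ratio taken as >610 nm over 460 nm emission. Inhibition is scaled between no compound and excess Ac-TZ14011.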

[2] = tested on: Human immunodeficiency virus 1; assay: Antiviral activity against X4 tropic HIV-1 NL4-3 infected in human MT4 cells assessed as protection against virus-induced cytopathic effect in absence of ZnCl2 after 5 days by MTT assay; assay type: functional, organism-based; conditions: Human immunodeficiency virus 1, NL4-3, MT4, 120 h
Outline: (§1)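 Protection of MT-4 cells from X4 HIV-1 NL4-3 cytopathicity. Infected cells (MOI 0.001, 2.0 × 10^4 cells/well) received graded compound concentrations, without or with ZnCl2 (10 eq), for 5 days at 37 °C. Viable cells were counted by MTT. EC50 is the concentration giving 50% protection; mean of at least three independent experiments.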

[3] = molecular target: T1, C-X-C chemokine receptor type 4; assay: Competitive inhibition of [125I]-CXCL12 binding to CXCR4 in human Jurkat cells at 1 uM in presence of ZnCl2 after 2 hrs by gamma counting analysis relative to control; assay type: cell-based
[4] = tested on: Human immunodeficiency virus 1; assay: Antiviral activity against R5 tropic HIV-1 NL(AD8) infected in human MT4 cells assessed as protection against virus-induced cytopathic effect at 10 uM in presence of ZnCl2 after 5 days by MTT assay; assay type: functional; conditions: Human immunodeficiency virus 1, NL(AD8), MT4, 120 h
[5] = molecular target: T1, C-X-C chemokine receptor type 4; assay: Competitive inhibition of TAMRAAc-TZ14011 binding to CXCR4 (unknown origin) expressed in CHO cells at 1 uM in absence of ZnCl2 by NanoBRET assay relative to control; assay type: cell-based
Outline: (§2)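 Single-point competition in CHO cells stably expressing N-terminally Nluc-tagged CXCR4 (5 x 10^4 cells, seeded 24 h earlier at 37 °C, 5% CO2, medium then replaced with OptiMEM). Cells were incubated with 10 nM TAMRA-Ac-TZ14011 plus 1 µM compound, without or with 10 µM ZnCl2 (10 eq), for 1 h at 25 °C. Furimazine was added and BRET read as acceptor (>610 nm) over donor (460 nm). Inhibition is relative to no compound and to excess Ac-TZ14011; mean ± SEM, n = 3.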

[6] = molecular target: T1, C-X-C chemokine receptor type 4; assay: Competitive inhibition of TAMRAAc-TZ14011 binding to CXCR4 (unknown origin) expressed in CHO cells at 1 uM in presence of ZnCl2 by NanoBRET assay relative to control; assay type: cell-based; outline: as §2
[7] = Cytotoxicity against human MT4 cells in absence of ZnCl2; assay type: cell-based
[8] = tested on: Human immunodeficiency virus 1; assay: Antiviral activity against X4 tropic HIV-1 NL4-3 infected in human MT4 cells assessed as protection against virus-induced cytopathic effect in presence of ZnCl2 after 5 days by MTT assay; assay type: functional, organism-based; conditions: Human immunodeficiency virus 1, NL4-3, MT4, 120 h; outline: as §1
[9] = molecular target: T1, C-X-C chemokine receptor type 4; assay: Competitive inhibition of [125I]-CXCL12 binding to CXCR4 in human Jurkat cells at 1 uM in absence of ZnCl2 after 2 hrs by gamma counting analysis relative to control; assay type: cell-based
[10] = tested on: Human immunodeficiency virus 1; assay: Antiviral activity against R5 tropic HIV-1 NL(AD8) infected in human MT4 cells assessed as protection against virus-induced cytopathic effect at 10 uM in absence of ZnCl2 after 5 days by MTT assay; assay type: functional; conditions: Human immunodeficiency virus 1, NL(AD8), MT4, 120 h
[11] = Cytotoxicity against human MT4 cells in presence of ZnCl2; assay type: cell-based
Outline: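 MT-4 viability with compound plus ZnCl2 (10 eq). CC50 is the concentration giving 50% reduction in viable cells; mean of at least three independent experiments.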

T1 sequence (P61073 whole entry): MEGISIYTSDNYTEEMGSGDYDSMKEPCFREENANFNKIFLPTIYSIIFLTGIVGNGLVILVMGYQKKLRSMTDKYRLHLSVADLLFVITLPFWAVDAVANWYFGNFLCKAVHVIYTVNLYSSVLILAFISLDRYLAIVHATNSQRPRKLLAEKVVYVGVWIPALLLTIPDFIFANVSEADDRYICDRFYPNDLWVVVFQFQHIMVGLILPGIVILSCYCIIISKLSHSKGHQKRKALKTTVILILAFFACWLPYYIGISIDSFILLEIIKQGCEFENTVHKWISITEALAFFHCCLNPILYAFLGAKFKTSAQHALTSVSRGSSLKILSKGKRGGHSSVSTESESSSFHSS

| SMILES | IC50 [1] [µM] | inhibition [3] [%] | inhibition [5] [%] | inhibition [6] [%] | inhibition [9] [%] | EC50 [2] [µM] | inhibition at 10 µM [4] [%] | CC50 [7] [µM] | EC50 [8] [µM] | inhibition at 10 µM [10] [%] | CC50 [11] [µM] |
| --- | --- | --- | --- | --- | --- | --- | --- | --- | --- | --- | --- |
| c1ccc(CN(Cc2ccccn2)Cc2ccccc2-c2cccc(CN3CCCNCCNCCCNCC3)c2)nc1 | 0.0079 | 100 | 56 | 102 | 41.9 | 0.04 | < 30 | > 10 | 0.013 | < 30 | – |
| c1ccc(CN(Cc2ccnc(-c3ccc(CN4CCCNCCNCCCNCC4)cc3)c2)Cc2ccccn2)nc1 | – | 89.7 | 79.7 | 92.6 | 39.2 | 0.14 | < 30 | > 10 | 0.045 | < 30 | – |
| c1ccc(CN(Cc2cccc(-c3cccc(CN4CCCNCCNCCCNCC4)c3)c2)Cc2ccccn2)nc1 | – | 105 | 40.4 | 88.4 | 46.6 | 0.75 | < 30 | > 10 | 0.98 | < 30 | – |
| c1ccc(CN(Cc2ccc3c(c2)-c2cc(CN4CCCNCCNCCCNCC4)ccc2OCCCCO3)Cc2ccccn2)nc1 | – | 78.4 | 54.5 | 78.9 | 57.3 | 0.67 | < 30 | > 10 | 0.28 | < 30 | – |
| c1ccc(CN(Cc2ccc(-c3ccc(CN4CCCNCCNCCCNCC4)cc3)cc2)Cc2ccccn2)nc1 | – | 85.5 | 51.1 | 87.9 | 33.9 | 0.78 | < 30 | 4.8 | 1 | < 30 | – |
| c1ccc(CN(Cc2ccc(-c3ccccc3CN3CCCNCCNCCCNCC3)cc2)Cc2ccccn2)nc1 | 0.0057 | 91.6 | 52.6 | 83.1 | 54.9 | 0.04 | 58 | > 10 | 0.021 | < 30 | – |
| c1ccc(CN(Cc2ccc(CN3CCCNCCNCCCNCC3)cc2)Cc2ccccn2)nc1 | 0.032 | 82.5 | 101 | 83.7 | 110 | 0.0065 | – | > 10 | 0.0027 | – | > 10 |
| c1ccc(CN(Cc2ccc3c(c2)-c2cc(CN4CCCNCCNCCCNCC4)ccc2OCO3)Cc2ccccn2)nc1 | – | 95.6 | 43.5 | 88.5 | 54.4 | 0.8 | < 30 | > 10 | 0.87 | < 30 | – |
| c1ccc(CN(Cc2ccnc(-c3cc(CN4CCCNCCNCCCNCC4)ccn3)c2)Cc2ccccn2)nc1 | – | 99.2 | 88.5 | 92.2 | 100 | 0.92 | < 30 | > 10 | 0.2 | < 30 | – |
| c1ccc(CN(Cc2ccc(-c3ccc(CN4CCCNCCNCCCNCC4)cc3)nc2)Cc2ccccn2)nc1 | – | 105 | 89.1 | 102 | 27 | 0.59 | < 30 | > 10 | 0.13 | < 30 | – |
| c1ccc(CN(Cc2ccc3ccc(CN4CCCNCCNCCCNCC4)cc3c2)Cc2ccccn2)nc1 | – | 87.5 | 82.1 | 84.8 | 83.5 | 0.79 | < 30 | > 10 | 1.1 | < 30 | – |
| c1ccc(CN(Cc2ccc(-c3ncccc3CN3CCCNCCNCCCNCC3)cc2)Cc2ccccn2)nc1 | 0.0045 | 88.5 | 31.9 | 93.9 | 41.4 | 0.11 | < 30 | > 10 | 0.061 | < 30 | – |

Continued, in another order:

| IC50 [1] [µM] | inhibition [3] [%] | inhibition [5] [%] | inhibition [6] [%] | inhibition [9] [%] | SMILES | EC50 [2] [µM] | inhibition at 10 µM [4] [%] | CC50 [7] [µM] | EC50 [8] [µM] | inhibition at 10 µM [10] [%] | CC50 [11] [µM] |
| --- | --- | --- | --- | --- | --- | --- | --- | --- | --- | --- | --- |
| – | 74.1 | 79.8 | 99 | 90.4 | c1ccc(CN(Cc2ccccn2)Cc2ccccc2-c2ccccc2CN2CCCNCCNCCCNCC2)nc1 | 1 | < 30 | > 10 | 5.8 | < 30 | – |
| – | 97.1 | 50.4 | 81.8 | 32.5 | c1ccc(CN(Cc2ccc3c(c2)-c2cc(CN4CCCNCCNCCCNCC4)ccc2OCCCO3)Cc2ccccn2)nc1 | 0.58 | < 30 | > 10 | 0.3 | < 30 | – |
| 0.01 | 99.6 | 80.7 | 89.9 | 98.2 | c1ccc(CN(Cc2ccc3cc(CN4CCCNCCNCCCNCC4)ccc3c2)Cc2ccccn2)nc1 | 0.47 | < 30 | > 10 | 0.24 | < 30 | > 10 |
| 0.0035 | 84.7 | 47.6 | 93.4 | 63 | c1ccc(CN(Cc2ccnc(-c3cccc(CN4CCCNCCNCCCNCC4)c3)c2)Cc2ccccn2)nc1 | 0.17 | < 30 | > 10 | 0.028 | < 30 | – |
| – | 98.7 | 75.3 | 94.4 | 68.6 | c1ccc(CN(Cc2ccc(-c3ccc(CN4CCCNCCNCCCNCC4)cn3)nc2)Cc2ccccn2)nc1 | 0.68 | < 30 | > 10 | 0.9 | < 30 | – |
| – | 84.1 | 64.6 | 87.5 | 79.9 | c1ccc(CN(Cc2ccccn2)Cc2ccccc2-c2ccc(CN3CCCNCCNCCCNCC3)cc2)nc1 | 2.6 | < 30 | > 10 | 0.89 | < 30 | – |
| – | 110 | 81.1 | 101 | 81 | c1ccc(CN(Cc2ccc3nc(CN4CCCNCCNCCCNCC4)ccc3c2)Cc2ccccn2)nc1 | > 0.97 | – | > 10 | 5.5 | – | – |
| – | 116 | 44.4 | 83.1 | 46.1 | c1ccc(CN(Cc2cccc(-c3ccccc3CN3CCCNCCNCCCNCC3)c2)Cc2ccccn2)nc1 | 4.2 | < 30 | > 10 | 1.1 | < 30 | – |
| – | 101 | 89.7 | 78.2 | 10.9 | c1ccc(CN(Cc2ccc(-c3cccc(CN4CCCNCCNCCCNCC4)c3)cc2)Cc2ccccn2)nc1 | 0.8 | < 30 | > 10 | 1.1 | < 30 | – |
| – | 119 | 35.6 | 105 | 38.3 | c1ccc(CN(Cc2cccc(-c3ccc(CN4CCCNCCNCCCNCC4)cc3)c2)Cc2ccccn2)nc1 | 3.1 | < 30 | > 10 | 1 | < 30 | – |
| – | 119 | 47.8 | 89 | 48.7 | c1ccc(CN(Cc2ccc3c(c2)-c2cc(CN4CCCNCCNCCCNCC4)ccc2OCCO3)Cc2ccccn2)nc1 | 1.9 | < 30 | > 10 | 0.97 | < 30 | – |
